The record followed here is ChEMBL document CHEMBL1145845, “Acetogenins as selective inhibitors of the human ovarian 1A9 tumor cell line” (2003).

For assay [1], the system named is HOS. The assay can be described thus: Effective dose required for inhibitory activity against HOS human tumor cell line. The assay is classed as functional. The conditions noted are these: read-out: ED50 (the source's name). The method in brief: (§1)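 Human tumor lines were grown in RPMI-1640 with 25 mM HEPES, 0.25% sodium bicarbonate, 10% FBS and 100 µg/mL kanamycin. KB-VIN is a vincristine-resistant KB subline, and PTX10 is a 1A9 subline with mutated β-tubulin. Trypsinized cells (1500–7500/well) got compound from DMSO stock for 3 days continuous. Cells were fixed with cold 50% TCA, stained with 0.4% SRB, and read at 562 nm. ED50 is the 50% growth-reduction concentration; not active means ≤5% inhibition at the top concentration.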

For assay [2], the system named is 1A9. The assay can be described thus: Percent inhibition against 1A9 human tumor cell line at 0.10 ug/mL. It counts as functional. The gist of the method: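 Human ovarian 1A9 cells grown in RPMI-1640 with 25 mM HEPES, 0.25% sodium bicarbonate, 10% FBS and 100 µg/mL kanamycin. Freshly trypsinized cells seeded at 1500–7500/well; compound added from DMSO-diluted stock; 3-day continuous exposure. Cells fixed with cold 50% TCA, stained with 0.4% SRB, dye solubilized, A562 read. Percent growth inhibition given where <50% at highest concentration.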

Assay [3] deals with KB. The assay can be described thus: Effective dose required for inhibitory activity against KB human tumor cell line. The assay is classed as functional. The conditions noted are these: read-out: ED50 (the source's name). The method in brief: as §1
Assay [4] concerns SK-MEL-2. The assay can be described thus: Effective dose required for inhibitory activity against SK-MEL-2 human tumor cell line; Not active. It counts as functional, cell-based. The method in brief:
as §1

Assay [5] deals with KB. The assay can be described thus: Effective dose required for inhibitory activity against KB-VIN human tumor cell line. It counts as functional. Particulars: read-out: ED50 (the source's name). The gist of the method:
as §1

Assay [6] has as its system PC-3. The experiment in a line: Effective dose required for inhibitory activity against PC-3 human tumor cell line. It counts as functional. Particulars: read-out: ED50 (the source's name). The method in brief: as §1
For assay [7], the system named is 1A9/ptx-10. The experiment in a line: Percent inhibition against PTX10 human tumor cell line at >10 ug/mL. It counts as functional.
For assay [8], the system named is A549. The experiment in a line: Effective dose required for inhibitory activity against A549 human tumor cell line. The assay is classed as functional. The conditions noted are these: read-out: ED50 (the source's name). The method in brief:
as §1

Assay [9] relates to MCF7. The assay can be described thus: Effective dose required for inhibitory activity against MCF-7 human tumor cell line. The assay is classed as functional. Particulars: read-out: ED50 (the source's name). The gist of the method: as §1
For the next assay, the system named is HCT-8. The assay can be described thus: Effective dose required for inhibitory activity against HCT-8 human tumor cell line. The conditions noted are these: read-out: ED50 (the source's name). The assay is classed as functional. The method in brief:
as §1

In assay [10] the test system is CAKI-1. The experiment in a line: Effective dose required for inhibitory activity against CAK1 human tumor cell line; Not active. It counts as functional, cell-based. The gist of the method:
as §1

For assay [11], the system named is PC-3. The experiment in a line: Effective dose required for inhibitory activity against PC-3 human tumor cell line; Not active. The assay is classed as functional, cell-based. The gist of the method:
as §1

Assay [12] has as its system 1A9. The assay can be described thus: Effective dose required for inhibitory activity against 1A9 human tumor cell line. It counts as functional. The conditions noted are these: read-out: ED50 (the source's name). The gist of the method:
as §1

Assay [13] deals with SK-MEL-2. The assay can be described thus: Effective dose required for inhibitory activity against SK-MEL-2 human tumor cell line. It counts as functional. Particulars: read-out: ED50 (the source's name). The method in brief: as §1
Assay [14] concerns HOS. The assay can be described thus: Effective dose required for inhibitory activity against HOS human tumor cell line; Not active. It counts as functional, cell-based. The method in brief: as §1
Assay [15] deals with CAKI-1. The experiment in a line: Effective dose required for inhibitory activity against CAK1 human tumor cell line. The assay is classed as functional. The conditions noted are these: read-out: ED50 (the source's name). The method in brief:
as §1

Assay [16] has as its system A549. The assay can be described thus: Effective dose required for inhibitory activity against A549 human tumor cell line; Not active. It counts as functional, cell-based. The gist of the method: as §1
The test system of assay [17] is 1A9/ptx-10. The assay can be described thus: Effective dose required for inhibitory activity against PTX10 human tumor cell line. It counts as functional. The conditions noted are these: read-out: ED50 (the source's name). The method in brief:
as §1

In assay [18] the test system is MCF7. The experiment in a line: Percent inhibition against MCF-7 human tumor cell line at <5 ug/mL. The assay is classed as functional.
For assay [19], the system named is 1A9. The assay can be described thus: Percent inhibition against 1A9 human tumor cell line at <0.00008 ug/mL. It counts as functional.
Assay [20] deals with 1A9. The experiment in a line: Percent inhibition against 1A9 human tumor cell line at >10 ug/mL. It counts as functional.

Molecules are shown by their SMILES. Values after ≈ are worked out from the molar mass of the structure shown. Active and inactive are the calls of the source. A value given as a limit tells only on which side of the number the result lay.

Consider `CCCCCCCCC[C@H](O)[C@@H]1CC[C@H]([C@H]2CC[C@@H](CCCCCCCCCC[C@H](O)CC3=C[C@H](C)OC3=O)O2)O1`, for which the EC50 in the assay on HOS [1], in the assay with KB [3], with KB [5], in the assay with PC-3 [6], in the assay on A549 [8] and in the assay with MCF7 [9] was over 20 µg/mL throughout. The EC50 in the assay with HCT-8 is over 20 µg/mL. Besides, in the assay with 1A9 [2], the inhibition (in general, the drop in the measured response relative to a control, in per cent) at 0.1 µg/mL stood at 47%. In addition, the NA entry in the assay on SK-MEL-2 [4] and in the assay with CAKI-1 [10] was “inactive” throughout. In addition, in the assay on 1A9/ptx-10 [7], the Inhibition – broadly, how much of the control response was suppressed – was 23%.

For `CCCCCCCCCCCC[C@@H](O)[C@H]1CC[C@H]([C@H](O)CCCCCCCCCCCCC2=C[C@H](C)OC2=O)O1` [REL-SOLAMIN], the EC50 with HOS [1] is over 20 µg/mL; in the assay with KB [3], over 20 µg/mL; in the assay with 1A9 [12], 7.8 µg/mL (≈ 13.8 µM); with KB [5] it was over 20 µg/mL; in the assay on A549 [8] it was over 20 µg/mL; in the assay with MCF7 [9], over 20 µg/mL. In addition, the EC50 in the assay on HCT-8 was over 20 µg/mL. The NA entry in the assay with PC-3 [11], in the assay with SK-MEL-2 [4] and in the assay with CAKI-1 [10] was “inactive” in each case. Also, the Inhibition in the assay on 1A9/ptx-10 [7] is reported as 18%.

Regarding `CCCCCCCCCCCC[C@@H](O)[C@H]1CC[C@H]([C@H](O)CCCCCCCCCC[C@@H](O)CC2=C[C@H](C)OC2=O)O1` [MURISOLIN], the EC50 with SK-MEL-2 [13] was over 20 µg/mL; with KB [3], over 20 µg/mL; in the assay with 1A9 [12] it was 0.96 µg/mL (≈ 1.65 µM); in the assay on KB [5], over 20 µg/mL; in the assay on PC-3 [6], over 20 µg/mL; with MCF7 [9], over 20 µg/mL. For the same compound, the EC50 in the assay on CAKI-1 [15] and in the assay on HCT-8 was over 20 µg/mL each time. In addition, the NA result with HOS [14] and with A549 [16] was “inactive” throughout. In the assay with 1A9/ptx-10 [7], this compound gave an Inhibition of 21%.

As to `CCCCCCCCCCCC[C@H](O)[C@@H]1CC[C@@H]([C@@H](O)CCCCCCC(O)CCCCC[C@@H](O)CC2=C[C@H](C)OC2=O)O1` (stereo partly specified) [ANNOMONTACIN], the EC50 in the assay on HOS [1] stood at 14.1 µg/mL (≈ 22.6 µM); in the assay on 1A9/ptx-10 [17], 6.8 µg/mL (≈ 10.9 µM); in the assay on SK-MEL-2 [13] it was 14.1 µg/mL (≈ 22.6 µM); with KB [3], 9.2 µg/mL (≈ 14.7 µM); in the assay on 1A9 [12], 0.078 µg/mL (≈ 0.125 µM); in the assay on KB [5] it was 13.7 µg/mL (≈ 21.9 µM). Also, the EC50 in the assay with PC-3 [6] worked out at 9.2 µg/mL (≈ 14.7 µM); with A549 [8], 11.8 µg/mL (≈ 18.9 µM); with CAKI-1 [15], 15.3 µg/mL (≈ 24.5 µM); in the assay on HCT-8, 13.7 µg/mL (≈ 21.9 µM). Besides, the Inhibition in the assay on MCF7 [18] is listed as 51%.

Regarding `CCCCCCCCCC[C@@H](O)[C@@H]1CC[C@@H]([C@@H]2CC[C@@H]([C@H](O)CCCCCCCCCC(O)CC3=CC(C)OC3=O)O2)O1` (stereo partly specified) [BULLATACIN], the EC50 in the assay with HOS [1] was 11.9 µg/mL (≈ 19.5 µM); in the assay on 1A9/ptx-10 [17], 8 µg/mL (≈ 13.1 µM); in the assay on SK-MEL-2 [13], 17.1 µg/mL (≈ 28.1 µM); in the assay on KB [3], 10 µg/mL (≈ 16.4 µM); with KB [5], 16.1 µg/mL (≈ 26.4 µM); in the assay on PC-3 [6], 14.3 µg/mL (≈ 23.5 µM). Also, the EC50 in the assay with A549 [8] turned out to be 13.3 µg/mL (≈ 21.8 µM); in the assay on MCF7 [9] it was 8.4 µg/mL (≈ 13.8 µM); in the assay on CAKI-1 [15], 16.8 µg/mL (≈ 27.6 µM); in the assay with HCT-8 it was 14.9 µg/mL (≈ 24.5 µM). Also, the Inhibition in the assay on 1A9 [19] was 55%.

Turning to `CCCCC/C=C\CCC(O)C(O)CCCC[C@@H](O)[C@@H]1CC[C@@H](CCCCCCCCCCCCC2=C[C@H](C)OC2=O)O1` (stereo partly specified), the figures for the Inhibition with 1A9 [20] and in the assay on 1A9/ptx-10 [7] were 39% and 13%, respectively. Besides, the EC50 in the assay with KB [3], in the assay with KB [5], in the assay with PC-3 [6], in the assay on MCF7 [9] and in the assay on HCT-8 was over 20 µg/mL in each case. The NA result in the assay with SK-MEL-2 [4], in the assay with HOS [14], in the assay on A549 [16] and in the assay with CAKI-1 [10] was “inactive” throughout.
